From ChEMBL document CHEMBL1131384, “Synthesis and structure-activity relationships of potent and orally active 5-HT4 receptor antagonists: indazole and benzimidazolone derivatives” (J Med Chem, 1998) come the findings set out here.

Where only a bound is given, the exact number is not on record here.

Chain of 5-hydroxytryptamine receptor 4 (Rattus norvegicus) (Q62758 whole entry): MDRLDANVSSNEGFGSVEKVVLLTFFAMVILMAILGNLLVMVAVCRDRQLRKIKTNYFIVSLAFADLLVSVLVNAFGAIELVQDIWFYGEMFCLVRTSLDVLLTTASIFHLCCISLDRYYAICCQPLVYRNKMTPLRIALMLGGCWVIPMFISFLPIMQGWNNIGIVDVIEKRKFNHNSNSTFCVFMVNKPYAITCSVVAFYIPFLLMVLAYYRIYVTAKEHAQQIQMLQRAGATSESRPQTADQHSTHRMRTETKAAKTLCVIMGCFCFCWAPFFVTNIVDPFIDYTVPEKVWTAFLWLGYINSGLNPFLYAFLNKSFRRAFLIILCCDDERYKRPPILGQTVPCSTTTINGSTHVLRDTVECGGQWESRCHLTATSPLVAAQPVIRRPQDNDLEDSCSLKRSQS
Chain of Serotonin 2 (5-HT2) receptor (Rattus norvegicus) (P08909 whole entry, looked up): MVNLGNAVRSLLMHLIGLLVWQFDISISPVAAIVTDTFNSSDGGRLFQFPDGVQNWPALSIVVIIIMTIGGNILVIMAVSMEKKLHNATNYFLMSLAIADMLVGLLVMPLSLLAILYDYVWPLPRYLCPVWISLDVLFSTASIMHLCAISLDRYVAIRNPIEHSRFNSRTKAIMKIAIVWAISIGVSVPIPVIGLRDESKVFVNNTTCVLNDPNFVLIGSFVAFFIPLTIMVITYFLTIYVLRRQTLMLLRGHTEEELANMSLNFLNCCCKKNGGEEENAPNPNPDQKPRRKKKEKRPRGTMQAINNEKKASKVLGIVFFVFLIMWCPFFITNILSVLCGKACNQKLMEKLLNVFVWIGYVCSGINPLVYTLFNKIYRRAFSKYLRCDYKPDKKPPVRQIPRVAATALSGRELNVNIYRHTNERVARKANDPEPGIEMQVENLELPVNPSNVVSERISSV
Chain of Serotonin 2 (5-HT2) receptor (Rattus norvegicus) (P14842 whole entry, looked up): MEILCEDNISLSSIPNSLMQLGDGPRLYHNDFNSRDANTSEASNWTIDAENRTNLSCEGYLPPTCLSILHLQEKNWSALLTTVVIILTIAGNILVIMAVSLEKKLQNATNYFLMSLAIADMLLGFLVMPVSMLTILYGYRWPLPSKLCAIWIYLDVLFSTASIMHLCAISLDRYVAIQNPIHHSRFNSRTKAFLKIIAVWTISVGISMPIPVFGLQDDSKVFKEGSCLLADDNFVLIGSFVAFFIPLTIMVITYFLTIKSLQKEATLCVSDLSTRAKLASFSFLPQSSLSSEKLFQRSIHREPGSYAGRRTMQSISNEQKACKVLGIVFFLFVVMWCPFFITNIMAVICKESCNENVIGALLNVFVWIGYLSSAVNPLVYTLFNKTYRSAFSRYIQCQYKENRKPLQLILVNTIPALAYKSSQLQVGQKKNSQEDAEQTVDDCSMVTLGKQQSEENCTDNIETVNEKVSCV
Chain of Serotonin 2 (5-HT2) receptor (Rattus norvegicus) (P30994 whole entry, looked up): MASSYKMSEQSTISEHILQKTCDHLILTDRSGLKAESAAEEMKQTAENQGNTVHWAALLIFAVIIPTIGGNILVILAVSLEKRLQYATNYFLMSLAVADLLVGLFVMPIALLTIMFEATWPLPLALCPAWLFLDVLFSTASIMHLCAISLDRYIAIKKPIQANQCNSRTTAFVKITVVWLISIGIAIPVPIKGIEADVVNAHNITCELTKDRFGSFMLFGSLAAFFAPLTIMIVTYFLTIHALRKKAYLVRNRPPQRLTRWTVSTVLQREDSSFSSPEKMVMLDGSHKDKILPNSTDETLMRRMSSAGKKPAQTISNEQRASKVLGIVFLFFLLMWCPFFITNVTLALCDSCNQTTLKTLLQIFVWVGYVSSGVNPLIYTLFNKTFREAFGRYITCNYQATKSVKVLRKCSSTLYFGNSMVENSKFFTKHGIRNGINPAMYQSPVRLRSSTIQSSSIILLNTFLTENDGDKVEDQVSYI

The first test addresses Serotonin 2 (5-HT2) receptor (Rattus norvegicus) (UniProt P30994+P08909+P14842). The test can be described thus: Binding affinity against 5-hydroxytryptamine 2 receptor in serotonin-induced contraction of the rat aorta. The class given is tissue-based.
What is called pKb is the negative decadic logarithm of the Kb, by convention in mol/L. `CC(C)n1nc(C(=O)NC2CCN(CCN3C(=O)c4ccccc4C3=O)CC2)c2ccccc21` showed a pKb of less than 5.
Same read-out and setting: the same measure for `CC(C)n1nc(C(=O)NC2CCN(CCCOc3ccc(F)cc3)CC2)c2ccccc21`: 6.8.

The target of a further test is 5-hydroxytryptamine receptor 4 (Rattus norvegicus) (UniProt Q62758). The test can be described thus: Antagonistic activity by ability to block serotonin induced relaxation (mediated by activation of 5-hydroxytryptamine 4 receptor) in carbamylcholine (10e-6 M) contracted esophagus at a concentration of 10e-7 M. It counts as functional, tissue-based. Summed up:
(§1)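 Isolated rat esophagus precontracted with carbamylcholine (10^-6 M). Tissue was challenged with serotonin (1 µM) in the presence of the antagonist at a given concentration or of vehicle. Relaxation was recorded as % relaxation to 10^-6 M 5-HT, given as mean ± SEM with the number of determinations.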
In the case of `CC(C)n1c(=O)n(C(=O)NC2CCN(C)CC2)c2ccccc21`, the Relaxation turned out to be 40.8%.
The compound `CC(C)n1c(=O)n(C(=O)NC2CCN(CCCOc3ccc(F)cc3)CC2)c2ccccc21` displayed a Relaxation of 62%.
On the same count and under the same terms, the same measure for `CC(C)n1nc(C(=O)NCCN2CCC(Cc3ccccc3)CC2)c2ccccc21`: 42%; for `CCC(=O)NC1CCN(CCNC(=O)c2nn(C(C)C)c3ccccc23)CC1`: 11.3%.
The compound `CC(C)n1nc(C(=O)NC2CCN(CCNC(=O)c3ccccc3)CC2)c2ccccc21` gave a Relaxation of 28%.
The same measure, in the same setting: the same measure for `CC(C)n1nc(C(=O)NCCN2CCOCC2)c2ccccc21`: 42.3%.
Regarding `CC(C)n1nc(C(=O)NCCN2CCC(NC(=O)C34C[C@H]5C[C@@H](C3)C[C@@H](C4)C5)CC2)c2ccccc21`, the Relaxation was 11%.
In the case of `CC(C)n1nc(C(=O)NCCN2CCC(NC(=O)Nc3ccc(F)cc3)CC2)c2ccccc21`, the Relaxation turned out to be 44.8%.
On the same count and under the same terms, the same measure for `CC(C)n1nc(C(=O)NC2CCN(CCNC(=O)C34C[C@H]5C[C@@H](C3)C[C@@H](C4)C5)CC2)c2ccccc21`: 38.5%; for `CC(C)n1nc(C(=O)NCCN2CCC(NC(=O)Cc3ccccc3)CC2)c2ccccc21`: 23.7%.
On the same count and under the same terms, the same measure for `CC(C)n1nc(C(=O)NC2CC3CCC(C2)N3CCCOc2ccc(F)cc2)c2ccccc21` (configuration not stated): 22.2%; for `CC(C)n1nc(C(=O)NC2CCN(CCNS(C)(=O)=O)CC2)c2ccccc21`: 16%; for `CC(C)n1nc(C(=O)NCCN2CCC(NC(=O)C(C)(C)C)CC2)c2ccccc21`: 7.8%.
In turn, `CC(C)n1nc(C(=O)NCCN2CCC(NC(=O)c3ccccc3)CC2)c2ccccc21` had a Relaxation of 14.7%.
On to `CC(C)n1nc(C(=O)NCCCCN2CCCCC2)c2ccccc21`, for which the Relaxation stood at 43.3%.
As to `CCCC(=O)NC1CCN(CCNC(=O)c2nn(C(C)C)c3ccccc23)CC1`, the Relaxation worked out at 26.5%.
Compound `CC(C)n1c(=O)n(C(=O)NC2CC3CCC(C2)N3CCCOc2ccc(F)cc2)c2ccccc21` (configuration not stated) yielded a Relaxation of 29.5%.
Same read-out and setting: the same measure for `CCCCC(=O)NC1CCN(CCNC(=O)c2nn(C(C)C)c3ccccc23)CC1`: 25.6%; for `CC(C)C(=O)NC1CCN(CCNC(=O)c2nn(C(C)C)c3ccccc23)CC1`: 9%; for `CC(C)n1nc(C(=O)NC2CCN(CCCOc3ccc(F)cc3)CC2)c2ccccc21`: 15.7%.

For the next test the target is unchanged. The test can be described thus: Antagonistic activity by ability to block serotonin induced relaxation (mediated by activation of 5-hydroxytryptamine 4 receptor) in carbamylcholine (10e-6 M) contracted esophagus at a concentration of 10e-6 M. The class given is functional, tissue-based. Summed up: as §1
The compound `CC(C)n1c(=O)n(C(=O)NC2CCN(C)CC2)c2ccccc21` displayed a Relaxation of 7.5%.
On the same count and under the same terms, the same measure for `CCN(CC)CCNC(=O)c1nn(C(C)C)c2ccccc12`: 26.8%; for `CC(C)n1nc(C(=O)NC2CCN(CCCc3ccccc3)CC2)c2ccccc21`: 3.7%.
For `CCC(C)n1c(=O)n(C(=O)NC2CC3CCC(C2)N3C)c2ccccc21` (configuration not stated), the Relaxation was determined as 8.8%.
Turning to `CC(C)n1nc(C(=O)NCCN2CCC(Cc3ccccc3)CC2)c2ccccc21`, the Relaxation came to 16.4%.
With `CC(C)n1nc(C(=O)NCCN2CCC(NC(=O)OCc3ccccc3)CC2)c2ccccc21`, the Relaxation came to 2.8%.
The same measure, in the same setting: the same measure for `CC(C)n1nc(C(=O)NC2CCN(CCNC(=O)c3ccccc3)CC2)c2ccccc21`: 6%.
The same measure, in the same setting: the same measure for `CN1C2CCC1CC(NC(=O)c1c[nH]c3ccccc13)C2` (configuration not stated): 60%; for `CC(C)n1nc(C(=O)NCCN2CCOCC2)c2ccccc21`: 19.8%.
Compound `CC(C)n1nc(C(=O)NCCN2CCC(NS(C)(=O)=O)CC2)c2ccccc21` returned a Relaxation of 7.3%.
`COc1cc(N)c(Cl)cc1C(=O)NC1CC2CCC(C1)N2C` (configuration not stated) returned a Relaxation of 5.4%.
The same measure, in the same setting: the same measure for `CC(C)n1nc(C(=O)NCCN2CCC(NC(=O)Nc3ccc(F)cc3)CC2)c2ccccc21`: 6.3%; for `CC(C)n1nc(C(=O)NC2CCN(CCNC(=O)C34C[C@H]5C[C@@H](C3)C[C@@H](C4)C5)CC2)c2ccccc21`: 1%; for `CC(C)n1nc(C(=O)NCCN2CCC(NC(=O)Cc3ccccc3)CC2)c2ccccc21`: 5.6%.
Regarding `CC(C)n1nc(C(=O)NC2CC3CCC(C2)N3CCCOc2ccc(F)cc2)c2ccccc21` (configuration not stated), the Relaxation came out at 17.7%.
Take `CC(C)n1nc(C(=O)NC2CCN(CCNS(C)(=O)=O)CC2)c2ccccc21`: the Relaxation came to 6.8%.
On the same count and under the same terms, the same measure for `CC(C)n1nc(C(=O)NCCN2CCC(NC(=O)C(C)(C)C)CC2)c2ccccc21`: 3.3%; for `CC(C)n1nc(C(=O)NCCN2CCC(NC(=O)c3ccccc3)CC2)c2ccccc21`: 2%; for `CC(C)n1nc(C(=O)NCCCCN2CCCCC2)c2ccccc21`: 3.3%.
Still for that read-out and setting: the same measure for `CC(C)n1c(=O)n(C(=O)NC2CC3CCC(C2)N3CCCOc2ccc(F)cc2)c2ccccc21` (configuration not stated): 2.1%; for `CC(C)n1nc(C(=O)NC2CCN(CCN3C(=O)c4ccccc4C3=O)CC2)c2ccccc21`: 7.5%; for `CC(C)n1nc(C(=O)NC2CCN(CCCOc3ccc(F)cc3)CC2)c2ccccc21`: 7.5%.

Another test shares this target. The test can be described thus: Antagonistic activity evaluated by ability to block serotonin induced relaxation (mediated by activation of 5-hydroxytryptamine 4 receptor) in carbamylcholine (10e-6 M) contracted esophagus at a concentration of 10e-5 M. The class given is functional, tissue-based. The gist of the method:
as §1
Regarding `COc1cc(N)c(Cl)cc1C(=O)NC1CC2CCC(C1)N2C` (configuration not stated), the Relaxation amounted to 2.8%.

In the next test the target is T1, Adrenergic receptor alpha-1 (Rattus norvegicus) (UniProt P15823+P23944+P43140). The test can be described thus: Binding affinity for Alpha-1 adrenergic receptor in rat aorta determined by block of norepinephrine induced contraction of rat aorta. The class given is tissue-based.
With `CC(C)n1nc(C(=O)NC2CCN(CCCc3ccccc3)CC2)c2ccccc21`, the pKb was 5.8.
In turn, `CC(C)n1nc(C(=O)NCCN2CCC(NC(=O)OCc3ccccc3)CC2)c2ccccc21` returned a negative logarithm of the Kb (pKb) of less than 5.
As for `CC(C)n1nc(C(=O)NC2CCN(CCNC(=O)c3ccccc3)CC2)c2ccccc21`, the negative logarithm of the Kb (pKb) stood at 5.8.
The same measure, in the same setting: the same measure for `CC(C)n1nc(C(=O)NC2CCN(CCNS(C)(=O)=O)CC2)c2ccccc21`: less than 5; for `CC(C)n1nc(C(=O)NC2CCN(CCCOc3ccc(F)cc3)CC2)c2ccccc21`: 6.7.

A further test deals with T1, Adrenergic receptor alpha-1 (Rattus norvegicus). The test can be described thus: Affinity for the alpha-1 adrenergic receptor determined by the displacement of [3H]prazosin from rat whole brain tissue. It counts as tissue-based. A general note: Loss of bound radioactivity is the signal in a displacement assay; it reports binding, not function.
One may read the pKi as the Ki on a negative log10 scale, so that one unit is a factor of ten. A low value points to a large Ki. For the compound `CC(C)n1nc(C(=O)NCCN2CCC(NC(=O)OCc3ccccc3)CC2)c2ccccc21`, the pKi is 5.9.
In turn, `CC(C)n1nc(C(=O)NC2CCN(CCNC(=O)c3ccccc3)CC2)c2ccccc21` gave a negative-log Ki (pKi) of 6.62.
Compound `CC(C)n1nc(C(=O)NCCN2CCC(NC(=O)C34C[C@H]5C[C@@H](C3)C[C@@H](C4)C5)CC2)c2ccccc21` gave a negative-log Ki (pKi) of 4.3.
`CC(C)n1nc(C(=O)NC2CCN(CCNS(C)(=O)=O)CC2)c2ccccc21` displayed a negative logarithm of the Ki (pKi) of less than 4.
On the same count and under the same terms, the same measure for `CC(C)n1nc(C(=O)NCCCCN2CCCCC2)c2ccccc21`: 5.2; for `CC(C)n1nc(C(=O)NC2CCN(CCCOc3ccc(F)cc3)CC2)c2ccccc21`: 7.69.

A further test addresses 5-hydroxytryptamine receptor 4 (Rattus norvegicus) (UniProt Q62758). The test can be described thus: Antagonistic activity evaluated by ability to block serotonin induced relaxation (mediated by activation of 5-hydroxytryptamine 4 receptor) in carbamylcholine (10e-6 M) contracted esophagus at a concentration of 10e-8 M. The class given is functional, tissue-based. The gist of the method: as §1
Compound `CC(C)n1nc(C(=O)NCCN2CCC(NC(=O)C34C[C@H]5C[C@@H](C3)C[C@@H](C4)C5)CC2)c2ccccc21` had a Relaxation of 48.1%.
The compound `CC(C)n1nc(C(=O)NCCN2CCC(NC(=O)C(C)(C)C)CC2)c2ccccc21` returned a Relaxation of 50.5%.
Turning to `CC(C)n1nc(C(=O)NCCN2CCC(NC(=O)c3ccccc3)CC2)c2ccccc21`, the Relaxation was determined as 34.3%.
In turn, `CCCCC(=O)NC1CCN(CCNC(=O)c2nn(C(C)C)c3ccccc23)CC1` displayed a Relaxation of 51%.
Same read-out and setting: the same measure for `CC(C)C(=O)NC1CCN(CCNC(=O)c2nn(C(C)C)c3ccccc23)CC1`: 34.8%.

A further test shares this target. The test can be described thus: Antagonistic activity evaluated by ability to block serotonin induced relaxation via 5-hydroxytryptamine 4 receptor) in carbamylcholine (10e-6 M) contracted esophagus at a concentration of 0.1 mg/kg (p.o.). It counts as functional, organism-based. Further details: dose 0.1 mg/kg. Summed up: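 Rats were dosed with the antagonist by oral gavage. Esophagus was removed 3 h after dosing and challenged ex vivo with serotonin. Read-out was % relaxation of the carbamylcholine-contracted tissue to 10^-6 M 5-HT, given as mean ± SEM with the number of determinations.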
For `CC(C)n1nc(C(=O)NCCN2CCC(Cc3ccccc3)CC2)c2ccccc21`, the Relaxation was found to be 26%.
`CCC(=O)NC1CCN(CCNC(=O)c2nn(C(C)C)c3ccccc23)CC1` displayed a Relaxation of 36%.
Same read-out and setting: the same measure for `CC(C)n1nc(C(=O)NCCN2CCC(NC(=O)OCc3ccccc3)CC2)c2ccccc21`: 21%; for `CC(C)n1nc(C(=O)NCCN2CCC(NS(C)(=O)=O)CC2)c2ccccc21`: 29%.
Still for that read-out and setting: the same measure for `CC(C)n1nc(C(=O)NCCN2CCC(NC(=O)C34C[C@H]5C[C@@H](C3)C[C@@H](C4)C5)CC2)c2ccccc21`: 27%; for `CC(C)n1nc(C(=O)NCCN2CCC(NC(=O)Nc3ccc(F)cc3)CC2)c2ccccc21`: 45.5%.
For `CC(C)n1nc(C(=O)NCCN2CCC(NC(=O)Cc3ccccc3)CC2)c2ccccc21`, the Relaxation is 39%.
Take `CC(C)n1nc(C(=O)NCCN2CCC(NC(=O)C(C)(C)C)CC2)c2ccccc21`: the Relaxation was 30%.
The compound `CC(C)n1nc(C(=O)NCCN2CCC(NC(=O)c3ccccc3)CC2)c2ccccc21` yielded a Relaxation of 50%.
The same measure, in the same setting: the same measure for `CC(C)n1nc(C(=O)NCCCCN2CCCCC2)c2ccccc21`: 49%.
In turn, `CCCC(=O)NC1CCN(CCNC(=O)c2nn(C(C)C)c3ccccc23)CC1` registered a Relaxation of 51%.
The compound `CCCCC(=O)NC1CCN(CCNC(=O)c2nn(C(C)C)c3ccccc23)CC1` displayed a Relaxation of 38%.
The same measure, in the same setting: the same measure for `CC(C)C(=O)NC1CCN(CCNC(=O)c2nn(C(C)C)c3ccccc23)CC1`: 45%.

For the next test the target is unchanged. The test can be described thus: Antagonistic activity evaluated by ability to block serotonin induced relaxation (via 5-hydroxytryptamine 4 receptor) in carbamylcholine (10e-6 M) contracted esophagus at a concentration of 3*10e-8 M. It counts as functional. Summed up: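 Isolated rat esophagus precontracted with carbamylcholine (10^-6 M), then challenged with serotonin (1 μM) in the presence of antagonist at the stated concentration or vehicle. Read-out is % relaxation to serotonin, given as mean ± SEM with the number of determinations.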
Regarding `CC(C)n1nc(C(=O)NCCN2CCC(NC(=O)C34C[C@H]5C[C@@H](C3)C[C@@H](C4)C5)CC2)c2ccccc21`, the Relaxation is 23.2%.
Still for that read-out and setting: the same measure for `CC(C)n1nc(C(=O)NCCN2CCC(NC(=O)C(C)(C)C)CC2)c2ccccc21`: 35%; for `CC(C)n1nc(C(=O)NC2CCN(CCCOc3ccc(F)cc3)CC2)c2ccccc21`: 36%.
